Data: ChEMBL document CHEMBL5724801, “EUbOPEN Chemogenomics Library - Multiplex” (2024)
Where “and” joins values, the source holds several entries; their conditions need not be identical. Equal entries are not always repeated.

Test system: U2OS
Test: Multiplex assay against U2OS
Type: toxicity, cell-based
Conditions: human
Outline: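 At seeding, live cells were stained with Hoechst33342, BioTracker Green Microtubule Cytoskeleton Dye, MitoTracker Red and Annexin V Alexa Fluor 680. After compound addition they were imaged on a CQ1 microscope at 37°C and 5% CO2, and CellPathfinder machine-learning gating sorted them into Hoechst high-intensity objects or normal cells, with normal cells further split into healthy, pyknosed or fragmented nuclei and pyknosed cells into mitotic or apoptotic. Tubulin, mitochondrial-mass and membrane-permeability phenotypes are given as per cents of cells with healthy nuclei.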

[1] = 12 h, 1 µM, compound concentration 1 uM
[2] = 12 h, 10 µM, compound concentration 10 uM
[3] = 24 h, 1 µM, compound concentration 1 uM
[4] = 24 h, 10 µM, compound concentration 10 uM
[5] = 48 h, 1 µM, compound concentration 1 uM
[6] = 48 h, 10 µM, compound concentration 10 uM

## CC1(COc2ccc3c(c2)ncn3-c2ccc3cccc(N4CCC(N)CC4)c3n2)COC1 [CRENOLANIB]
[1]
  Population Apoptotic (%): 58% and 25%
  Population Fragmented Nuclei (%): 36% and 28%
  Population Healthy Nuclei (%): 50% and 60%
  Population Hoechst High Intensity Objects (%): 9% and 13%
  Population Membrane Permeable-Phenotype (%): 87% and 82%
  Population Mitochondria Different-Phenotype (%): 51% and 73%
  Population Mitotic Cells (%): 41% and 75%
  Population Normal (%): 90% and 86%
  Population Pyknosed Nuclei (%): 13% and 10%
  Population Tubulin-Different-Phenotype (%): 92% and 88%
  Total Cell Count: 143 and 86
[2]
  Population Apoptotic (%): 81% and 92%
  Population Fragmented Nuclei (%): 43% and 37%
  Population Healthy Nuclei (%): 11% and 21%
  Population Hoechst High Intensity Objects (%): 21% and 24%
  Population Membrane Permeable-Phenotype (%): 76% and 47%
  Population Mitochondria Different-Phenotype (%): 80% and 76%
  Population Mitotic Cells (%): 18% and 7%
  Population Normal (%): 78% and 75%
  Population Pyknosed Nuclei (%): 44% and 41%
  Population Tubulin-Different-Phenotype (%): 88% and 85%
  Total Cell Count: 274
[3]
  Population Apoptotic (%): 71% and 54%
  Population Fragmented Nuclei (%): 39% and 25%
  Population Healthy Nuclei (%): 45% and 62%
  Population Hoechst High Intensity Objects (%): 9% and 10%
  Population Membrane Permeable-Phenotype (%): 71% and 67%
  Population Mitochondria Different-Phenotype (%): 62% and 67%
  Population Mitotic Cells (%): 28% and 45%
  Population Normal (%): 90% and 89%
  Population Pyknosed Nuclei (%): 14% and 12%
  Population Tubulin-Different-Phenotype (%): 87% and 72%
  Total Cell Count: 156 and 98
[4]
  Population Apoptotic (%): 93% and 100%
  Population Fragmented Nuclei (%): 46% and 53%
  Population Healthy Nuclei (%): 8% and 11%
  Population Hoechst High Intensity Objects (%): 37% and 36%
  Population Membrane Permeable-Phenotype (%): 42% and 44%
  Population Mitochondria Different-Phenotype (%): 50% and 77%
  Population Mitotic Cells (%): 6% and 0%
  Population Normal (%): 62% and 63%
  Population Pyknosed Nuclei (%): 45% and 34%
  Population Tubulin-Different-Phenotype (%): 50% and 77%
  Total Cell Count: 254
[5]
  Population Apoptotic (%): 88% and 62%
  Population Fragmented Nuclei (%): 41% and 37%
  Population Healthy Nuclei (%): 43% and 48%
  Population Hoechst High Intensity Objects (%): 8% and 4%
  Population Membrane Permeable-Phenotype (%): 35% and 53%
  Population Mitochondria Different-Phenotype (%): 40% and 37%
  Population Normal (%): 91% and 95%
  Population Pyknosed Nuclei (%): 14% and 13%
  Population Tubulin-Different-Phenotype (%): 44% and 51%
  Total Cell Count: 186
[6]
  Population Apoptotic (%): 100%
  Population Fragmented Nuclei (%): 51% and 57%
  Population Healthy Nuclei (%): 11% and 13%
  Population Hoechst High Intensity Objects (%): 42% and 29%
  Population Membrane Permeable-Phenotype (%): 43% and 50%
  Population Mitochondria Different-Phenotype (%): 37% and 35%
  Population Mitotic Cells (%): 0%
  Population Normal (%): 58% and 70%
  Population Pyknosed Nuclei (%): 37% and 28%
  Population Tubulin-Different-Phenotype (%): 56% and 28%
  Total Cell Count: 250 and 144

## CCn1c(-c2nonc2N)nc2c(C#CC(C)(C)O)ncc(OCC3CCCNC3)c21 (stereo not drawn)
[1]
  Population Apoptotic (%): 30.23% and 52.17%
  Population Fragmented Nuclei (%): 3.38% and 1.86%
  Population Healthy Nuclei (%): 85.45% and 83.85%
  Population Hoechst High Intensity Objects (%): 0%
  Population Membrane Permeable-Phenotype (%): 1.22% and 1.48%
  Population Mitochondria Different-Phenotype (%): 0% and 5.93%
  Population Mitotic Cells (%): 69.77% and 47.83%
  Population Normal (%): 100%
  Population Pyknosed Nuclei (%): 11.17% and 14.29%
  Population Tubulin-Different-Phenotype (%): 0.91% and 0.74%
  Total Cell Count: 385 and 161
[2]
  Population Apoptotic (%): 37.04% and 27.91%
  Population Fragmented Nuclei (%): 2.62% and 8.28%
  Population Healthy Nuclei (%): 83.2% and 64.33%
  Population Hoechst High Intensity Objects (%): 0%
  Population Membrane Permeable-Phenotype (%): 0.95% and 4.95%
  Population Mitotic Cells (%): 62.96% and 72.09%
  Population Normal (%): 100%
  Population Pyknosed Nuclei (%): 14.17% and 27.39%
  Population Tubulin-Different-Phenotype (%): 2.52% and 4.95%
  Total Cell Count: 381 and 157
[3]
  Population Apoptotic (%): 38.6% and 42.86%
  Population Fragmented Nuclei (%): 2.16% and 1.54%
  Population Healthy Nuclei (%): 86.64% and 84.1%
  Population Hoechst High Intensity Objects (%): 0.2% and 0.51%
  Population Membrane Permeable-Phenotype (%): 0.68% and 5.49%
  Population Mitochondria Different-Phenotype (%): 0.23% and 1.83%
  Population Mitotic Cells (%): 61.4% and 57.14%
  Population Normal (%): 99.8% and 99.49%
  Population Pyknosed Nuclei (%): 11.2% and 14.36%
  Population Tubulin-Different-Phenotype (%): 1.36% and 0%
  Total Cell Count: 510 and 196
[4]
  Population Apoptotic (%): 44.32% and 50%
  Population Fragmented Nuclei (%): 2.7% and 7.78%
  Population Healthy Nuclei (%): 77.53% and 56.67%
  Population Hoechst High Intensity Objects (%): 0%
  Population Membrane Permeable-Phenotype (%): 0.29% and 0.98%
  Population Mitotic Cells (%): 55.68% and 50%
  Population Normal (%): 100%
  Population Pyknosed Nuclei (%): 19.78% and 35.56%
  Population Tubulin-Different-Phenotype (%): 3.48% and 3.92%
  Total Cell Count: 445 and 180
[5]
  Population Apoptotic (%): 50% and 45.16%
  Population Fragmented Nuclei (%): 2.09% and 2.15%
  Population Healthy Nuclei (%): 90.19% and 88.34%
  Population Hoechst High Intensity Objects (%): 0%
  Population Membrane Permeable-Phenotype (%): 1.22% and 1.39%
  Population Mitochondria Different-Phenotype (%): 0% and 4.51%
  Population Mitotic Cells (%): 50% and 54.84%
  Population Normal (%): 100%
  Population Pyknosed Nuclei (%): 7.72% and 9.51%
  Population Tubulin-Different-Phenotype (%): 0.49% and 1.04%
  Total Cell Count: 907 and 326
[6]
  Population Apoptotic (%): 65.03% and 83.08%
  Population Fragmented Nuclei (%): 6.86% and 8.16%
  Population Healthy Nuclei (%): 71.34% and 58.67%
  Population Hoechst High Intensity Objects (%): 0%
  Population Membrane Permeable-Phenotype (%): 1.71% and 7.83%
  Population Mitochondria Different-Phenotype (%): 0.64% and 7.83%
  Population Mitotic Cells (%): 34.97% and 16.92%
  Population Normal (%): 100%
  Population Pyknosed Nuclei (%): 21.8% and 33.16%
  Population Tubulin-Different-Phenotype (%): 2.56% and 7.83%
